Results published in ChEMBL document CHEMBL2016434, “Exploiting the P-1 pocket of BRCT domains toward a structure guided inhibitor design” (ACS Med Chem Lett, 2011).
Active and inactive are the calls of the source. The rule behind the calls is not given here. Non-standard residues stand in square brackets, D forms with d. Residues, ends and D or L forms follow the SMILES beside them. *: point of attachment. Benzoyl(3-Ph) = O=C(c1cccc(-c2ccccc2)c1)*; 2Nal = N[C@@H](Cc1ccc2ccccc2c1)C(=O)O; d2Nal = N[C@H](Cc1ccc2ccccc2c1)C(=O)O; Pentanoyl(5-Ph) = O=C(CCCCc1ccccc1)*; Butanoyl(4-Ph) = O=C(CCCc1ccccc1)*; Hydrocinnamoyl = O=C(CCc1ccccc1)*; pS = N[C@@H](COP(=O)(O)O)C(=O)O; X1 = O=C(C/C=C/c1ccccc1)*

Key:
[1] = target: T1, Breast cancer type 1 susceptibility protein (Homo sapiens, UniProt P38398); test: Inhibition of BRCT domain of His-tagged BRCA1 after 1 min by competitive fluorescence polarization assay
Target sequence in this assay (P38398 whole entry, the tested form may be a part): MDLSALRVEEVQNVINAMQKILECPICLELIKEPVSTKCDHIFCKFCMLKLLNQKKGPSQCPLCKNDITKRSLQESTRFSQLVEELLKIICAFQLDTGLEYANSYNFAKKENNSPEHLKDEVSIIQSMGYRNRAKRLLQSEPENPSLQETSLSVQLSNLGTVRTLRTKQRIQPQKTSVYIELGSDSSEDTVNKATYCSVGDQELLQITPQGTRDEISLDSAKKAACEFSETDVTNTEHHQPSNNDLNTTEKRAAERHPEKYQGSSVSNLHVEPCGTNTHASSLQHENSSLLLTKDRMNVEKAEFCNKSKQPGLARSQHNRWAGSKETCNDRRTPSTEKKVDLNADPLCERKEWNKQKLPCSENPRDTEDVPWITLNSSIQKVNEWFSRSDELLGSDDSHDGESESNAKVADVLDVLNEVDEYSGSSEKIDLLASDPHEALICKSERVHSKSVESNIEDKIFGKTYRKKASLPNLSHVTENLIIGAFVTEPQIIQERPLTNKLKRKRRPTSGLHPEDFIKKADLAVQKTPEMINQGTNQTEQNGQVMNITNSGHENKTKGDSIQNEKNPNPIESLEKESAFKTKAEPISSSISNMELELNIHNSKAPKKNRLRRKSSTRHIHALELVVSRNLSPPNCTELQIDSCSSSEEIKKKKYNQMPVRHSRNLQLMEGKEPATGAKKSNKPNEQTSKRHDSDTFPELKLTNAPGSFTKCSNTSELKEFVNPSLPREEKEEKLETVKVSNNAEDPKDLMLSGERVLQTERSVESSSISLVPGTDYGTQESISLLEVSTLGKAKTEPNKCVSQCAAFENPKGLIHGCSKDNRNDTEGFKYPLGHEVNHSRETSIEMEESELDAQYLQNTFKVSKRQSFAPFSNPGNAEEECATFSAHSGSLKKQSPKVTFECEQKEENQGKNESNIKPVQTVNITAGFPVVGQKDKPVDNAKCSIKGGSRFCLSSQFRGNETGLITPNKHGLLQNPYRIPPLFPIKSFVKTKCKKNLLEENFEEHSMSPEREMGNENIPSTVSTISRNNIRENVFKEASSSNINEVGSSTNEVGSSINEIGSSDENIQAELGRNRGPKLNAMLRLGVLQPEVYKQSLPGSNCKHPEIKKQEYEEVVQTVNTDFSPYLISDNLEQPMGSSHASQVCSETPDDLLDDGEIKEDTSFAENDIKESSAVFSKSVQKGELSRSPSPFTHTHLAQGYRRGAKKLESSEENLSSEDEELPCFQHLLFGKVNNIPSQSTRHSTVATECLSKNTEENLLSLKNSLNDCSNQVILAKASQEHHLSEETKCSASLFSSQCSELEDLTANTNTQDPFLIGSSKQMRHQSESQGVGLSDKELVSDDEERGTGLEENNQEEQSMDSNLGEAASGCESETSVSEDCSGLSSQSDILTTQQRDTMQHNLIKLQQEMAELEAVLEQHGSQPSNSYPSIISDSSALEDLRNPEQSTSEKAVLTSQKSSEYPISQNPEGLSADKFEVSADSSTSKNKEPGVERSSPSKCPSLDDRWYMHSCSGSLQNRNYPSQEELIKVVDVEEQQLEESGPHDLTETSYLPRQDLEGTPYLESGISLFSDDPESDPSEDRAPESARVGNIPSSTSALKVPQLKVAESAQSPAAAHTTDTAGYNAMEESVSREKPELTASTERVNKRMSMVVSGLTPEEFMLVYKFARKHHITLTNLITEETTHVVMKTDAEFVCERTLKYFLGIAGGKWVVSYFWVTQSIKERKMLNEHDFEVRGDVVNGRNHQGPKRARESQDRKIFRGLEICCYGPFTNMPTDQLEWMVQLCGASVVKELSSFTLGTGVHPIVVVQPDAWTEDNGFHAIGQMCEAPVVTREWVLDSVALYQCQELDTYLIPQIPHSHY

[2] = target: T1, Breast cancer type 1 susceptibility protein; test: Displacement of phospho-BACH1 protein from BRCT domain of BRCA1 at 0.5 to 5000 uM by PAGE analysis
In short: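 Phospho-BACH1 peptide immobilized on streptavidin–agarose beads was incubated with BRCT-BRCA1 together with the competing peptide mimics. Beads were then isolated and the bound protein resolved by polyacrylamide gel electrophoresis, followed by phosphor-screen exposure. Relative band intensities were quantified, and pulldown IC50 values were obtained by curve fitting.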
Target sequence in this assay (P38398 whole entry, looked up, the tested form may be a part): as the sequence (P38398 whole entry, the tested form may be a part) above

SMILES | Ki [1] [µM] | Activity [2]
CC(=O)N[C@@H](Cc1ccc2ccccc2c1)C(=O)N[C@@H](COP(=O)(O)O)C(=O)N1CCC[C@H]1C(=O)N[C@H](C(=O)N[C@@H](Cc1ccccc1)C(N)=O)[C@@H](C)O (Ac-[2Nal][pS]PTF-NH2) | 1.24 | –
CC(C)[C@H](NC(=O)[C@@H]1CCCN1C(=O)[C@H](COP(=O)(O)O)NC(=O)CCc1ccccc1)C(=O)N[C@@H](Cc1ccccc1)C(=O)O (Hydrocinnamoyl-[pS]PVF-OH) | 0.1 | –
CC(C)[C@H](NC(=O)[C@@H]1CCCN1C(=O)[C@H](COP(=O)(O)O)NC(=O)CCCc1ccccc1)C(=O)N[C@@H](Cc1ccccc1)C(=O)O ({Butanoyl(4-Ph)}-[pS]PVF-OH) | 0.5 | –
CC(C)[C@H](NC(=O)[C@@H]1CCCN1C(=O)[C@H](COP(=O)(O)O)NC(=O)CCCCc1ccccc1)C(=O)N[C@@H](Cc1ccccc1)C(=O)O ({Pentanoyl(5-Ph)}-[pS]PVF-OH) | 12 | –

Results, then the compound that gave them:

Ki [1] [µM] | Activity [2] | SMILES
0.54 | – | CC(=O)N[C@@H](Cc1ccc2ccccc2c1)C(=O)N[C@@H](COP(=O)(O)O)C(=O)N1CCC[C@H]1C(=O)N[C@H](C(=O)N[C@@H](Cc1ccccc1)C(N)=O)C(C)C (Ac-[2Nal][pS]PVF-NH2)
0.13 | – | CC(=O)N[C@@H](Cc1ccc2ccccc2c1)C(=O)N[C@@H](COP(=O)(O)O)C(=O)N1CCC[C@H]1C(=O)N[C@H](C(=O)N[C@@H](Cc1ccccc1)C(=O)O)C(C)C (Ac-[2Nal][pS]PVF-OH)
19.4 | – | CC(=O)N[C@H](Cc1ccc2ccccc2c1)C(=O)N[C@@H](COP(=O)(O)O)C(=O)N1CCC[C@H]1C(=O)N[C@H](C(=O)N[C@@H](Cc1ccccc1)C(N)=O)[C@@H](C)O (Ac-[d2Nal][pS]PTF-NH2)
0.04 | Active | CC(C)[C@H](NC(=O)[C@@H]1CCCN1C(=O)[C@H](COP(=O)(O)O)NC(=O)C/C=C/c1ccccc1)C(=O)N[C@@H](Cc1ccccc1)C(=O)O (X1-[pS]PVF-OH)
0.08 | Active | CC(C)[C@H](NC(=O)[C@@H]1CCCN1C(=O)[C@H](COP(=O)(O)O)NC(=O)c1cccc(-c2ccccc2)c1)C(=O)N[C@@H](Cc1ccccc1)C(=O)O ({Benzoyl(3-Ph)}-[pS]PVF-OH)
